Test results published in ChEMBL document CHEMBL1158610, “5-arylamino-1,2,4-triazin-6(1H)-one CRF1 receptor antagonists” (Bioorg Med Chem Lett, 2010).
pIC50: −log10 of the molar value.

Target: T1, Corticotropin-releasing factor receptor 1 (Rattus norvegicus, UniProt P35353)
T1 sequence (P35353 whole entry): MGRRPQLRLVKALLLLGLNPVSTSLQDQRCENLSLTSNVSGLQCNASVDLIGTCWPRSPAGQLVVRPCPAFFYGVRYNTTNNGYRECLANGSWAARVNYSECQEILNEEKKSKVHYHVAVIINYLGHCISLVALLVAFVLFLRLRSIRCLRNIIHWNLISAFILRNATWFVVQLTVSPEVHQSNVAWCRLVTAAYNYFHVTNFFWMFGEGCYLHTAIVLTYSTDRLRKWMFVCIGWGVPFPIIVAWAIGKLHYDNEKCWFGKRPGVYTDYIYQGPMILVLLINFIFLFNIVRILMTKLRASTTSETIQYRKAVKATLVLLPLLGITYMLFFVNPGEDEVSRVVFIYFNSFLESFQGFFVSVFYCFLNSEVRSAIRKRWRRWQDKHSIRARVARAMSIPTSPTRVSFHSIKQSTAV
Test: Displacement of [125I]Tyr-ovine CRF from rat CRF1 receptor
Summary of the method: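 Rat frontal cortex homogenate; inhibition of specific [¹²⁵I]Tyr-ovine-CRF binding measured across a titration of test compound to give IC50. Values are means of three experiments, with standard deviation.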

| Structure (SMILES) | pIC50 |
| --- | --- |
| COC[C@H](C1CC1)n1nc(C)nc(Nc2cc(C)c(OC(F)F)nc2C)c1=O | 8.19 |
| CCOc1cc(C)c(Nc2nc(C)nn(C(C)C3CC3)c2=O)cc1C (configuration not stated) | 7.55 |
| COC[C@@H](C1CC1)n1nc(C)nc(Nc2c(Cl)cc(OC)cc2Cl)c1=O | 7.16 |
| COCC(C1CC1)n1nc(C)nc(Nc2c(Cl)cc(C(F)(F)F)cc2Cl)c1=O (configuration not stated) | 7.96 |
| COc1nc(C)c(Nc2nc(C)nn(C(C)C3CC3)c2=O)cc1C (configuration not stated) | 7.59 |
| COC[C@H](C1CC1)n1nc(C)nc(Nc2c(Cl)cc(OC(F)F)cc2Cl)c1=O | 8.36 |
| CCC(C1CC1)n1nc(C)nc(Nc2c(Cl)cc(OC(F)F)cc2Cl)c1=O (configuration not stated) | 8.68 |
| COC[C@@H](C1CC1)n1nc(C)nc(Nc2ccc(OC)nc2C(F)(F)F)c1=O | 8.64 |
| COc1nc(C)c(Nc2nc(C)nn(C(C)C3CC3)c2=O)c(OC)n1 (configuration not stated) | 5.96 |
| Cc1cc(C)c(Nc2nc(C)nn(C(C)C3CC3)c2=O)c(C)c1 (configuration not stated) | 7.72 |
| COc1ccc(Nc2nc(C)nn(C(C)C3CC3)c2=O)c(C(F)(F)F)n1 (configuration not stated) | 8.17 |
| COC[C@H](C1CC1)n1nc(C)nc(Nc2ccc(OC)nc2C(F)(F)F)c1=O | 7.82 |
| COC[C@H](C1CC1)n1nc(C)nc(Nc2c(Cl)cc(OC)cc2Cl)c1=O | 8.14 |
| CCOc1ccc(Nc2nc(C)nn(C(COC)C3CC3)c2=O)c(C(F)(F)F)n1 (configuration not stated) | 8.52 |
| CCOc1ccc(Nc2nc(C)nn([C@H](C)C3CC3)c2=O)c(C(F)(F)F)n1 | 8.07 |
| COCC(C1CC1)n1nc(C)nc(Nc2ccc(OC)nc2C(F)(F)F)c1=O (configuration not stated) | 8.43 |
| Cc1nc(Nc2c(Cl)cc(OC(F)(F)F)cc2Cl)c(=O)n(C(C)C2CC2)n1 (configuration not stated) | 7.41 |
| COc1cc(Cl)c(Nc2nc(C)nn([C@H](C)C3CC3)c2=O)c(Cl)c1 | 8.08 |
| COC[C@@H](C1CC1)n1nc(C)nc(Nc2cc(C)c(OC(F)F)nc2C)c1=O | 8.96 |

| Structure (SMILES) | pIC50 |
| --- | --- |
| CCC(C1CC1)n1nc(C)nc(Nc2cc(C)c(C#N)cc2C)c1=O (configuration not stated) | 8.03 |
| COCC(C1CC1)n1nc(C)nc(Nc2c(Cl)cc(OC)cc2Cl)c1=O (configuration not stated) | 8.20 |
| Cc1nc(Nc2c(C)cc(Cl)cc2Cl)c(=O)n(C(C)C2CC2)n1 (configuration not stated) | 7.48 |
| COc1cc(C)c(Nc2nc(C)nn(C(C)C3CC3)c2=O)c(C)c1 (configuration not stated) | 7.17 |
| CCC(C1CC1)n1nc(C)nc(Nc2cc(OC)c(C#N)cc2C)c1=O (configuration not stated) | 7.89 |
| Cc1nc(Nc2c(Cl)cc(OC(F)F)cc2Cl)c(=O)n([C@H](C)C2CC2)n1 | 7.89 |
| Cc1nc(Nc2c(Cl)cc(C#N)c(Cl)c2Cl)c(=O)n(C(C)C2CC2)n1 (configuration not stated) | 8.00 |
| COCC(C1CC1)n1nc(C)nc(Nc2cc(C)c(OC)nc2C)c1=O (configuration not stated) | 7.70 |
| Cc1nc(Nc2c(Cl)cc(C(F)(F)F)nc2Cl)c(=O)n(C(C)C2CC2)n1 (configuration not stated) | 6.59 |
| COc1cc(Nc2nc(C)nn(C(C)C3CC3)c2=O)c(C)cc1C#N (configuration not stated) | 7.03 |
| Cc1nc(Nc2c(Cl)cc(OC(F)F)cc2Cl)c(=O)n(C(C)C2CC2)n1 (configuration not stated) | 8.00 |
| Cc1nc(Nc2cc(Cl)c(C#N)cc2Cl)c(=O)n(C(C)C2CC2)n1 (configuration not stated) | 6.57 |
| CCC(C1CC1)n1nc(C)nc(Nc2ccc(OC)nc2C(F)(F)F)c1=O (configuration not stated) | 8.43 |
| COc1ccc(Nc2nc(C)nn([C@@H](C)C3CC3)c2=O)c(C(F)(F)F)n1 | 7.92 |
| CCC(C1CC1)n1nc(C)nc(Nc2cc(C)c(OC)cc2C)c1=O (configuration not stated) | 9.05 |
| COc1ccc(Nc2nc(C)nn([C@H](C)C3CC3)c2=O)c(C(F)(F)F)n1 | 8.46 |
| CCC(C1CC1)n1nc(C)nc(Nc2cc(C)c(OC)nc2C(F)(F)F)c1=O (configuration not stated) | 8.57 |
| CCOc1ccc(Nc2nc(C)nn([C@H](COC)C3CC3)c2=O)c(C(F)(F)F)n1 | 7.57 |
| COC[C@@H](C1CC1)n1nc(C)nc(Nc2c(Cl)cc(OC(F)F)cc2Cl)c1=O | 7.64 |

| Structure (SMILES) | pIC50 |
| --- | --- |
| CCC(C1CC1)n1nc(C)nc(Nc2c(Cl)cc(C(F)(F)F)cc2Cl)c1=O (configuration not stated) | 8.20 |
| CCOc1ccc(Nc2nc(C)nn(C(C)C3CC3)c2=O)c(C(F)(F)F)n1 (configuration not stated) | 7.92 |
| CCOc1ccc(Nc2nc(C)nn(C(CC)C3CC3)c2=O)c(C(F)(F)F)n1 (configuration not stated) | 8.44 |
| COCC(C1CC1)n1nc(C)nc(Nc2c(Cl)cc(OC(F)F)cc2Cl)c1=O (configuration not stated) | 8.20 |
| COc1cc(Cl)c(Nc2nc(C)nn([C@@H](C)C3CC3)c2=O)c(Cl)c1 | 8.12 |
| CCOc1ccc(Nc2nc(C)nn([C@@H](C)C3CC3)c2=O)c(C(F)(F)F)n1 | 7.64 |
| CCC(C1CC1)n1nc(C)nc(Nc2cc(C)c(OC)nc2C)c1=O (configuration not stated) | 8.19 |
| CCOc1ccc(Nc2nc(C)nn([C@@H](COC)C3CC3)c2=O)c(C(F)(F)F)n1 | 8.62 |
| COCC(C1CC1)n1nc(C)nc(Nc2cc(C)c(OC(F)F)nc2C)c1=O (configuration not stated) | 8.96 |
| Cc1nc(Nc2c(Cl)cc(OC(F)F)cc2Cl)c(=O)n([C@@H](C)C2CC2)n1 | 8.14 |
| COCC(C1CC1)n1nc(C)nc(Nc2c(C)cc(OC)cc2C)c1=O (configuration not stated) | 7.29 |
| Cc1nc(Nc2cc(C)c(C#N)cc2C)c(=O)n(C(C)C2CC2)n1 (configuration not stated) | 7.22 |
| COCC(C1CC1)n1nc(C)nc(Nc2c(Cl)cc(OC(F)(F)F)cc2Cl)c1=O (configuration not stated) | 7.96 |
| COc1cc(C)c(Nc2nc(C)nn(C(C)C3CC3)c2=O)cc1C (configuration not stated) | 8.30 |
| Cc1nc(Nc2c(Cl)cc(C(F)(F)F)cc2Cl)c(=O)n(C(C)C2CC2)n1 (configuration not stated) | 7.85 |
| COc1cc(Cl)c(Nc2nc(C)nn(C(C)C3CC3)c2=O)c(Cl)c1 (configuration not stated) | 7.82 |
| Cc1nc(Nc2cc(C(F)(F)F)c(C#N)cc2Cl)c(=O)n(C(C)C2CC2)n1 (configuration not stated) | 5.48 |
| Cc1nc(Nc2c(Cl)cc(S(C)(=O)=O)cc2Cl)c(=O)n(C(C)C2CC2)n1 (configuration not stated) | 7.70 |

Tested on: Liver microsomes
Test: Metabolic stability in human liver microsome assessed as compound remaining
Type: ADME

| Structure (SMILES) | Stability |
| --- | --- |
| COc1ccc(Nc2nc(C)nn([C@H](C)C3CC3)c2=O)c(C(F)(F)F)n1 | 85% |
| Cc1cn([C@H](C)C2CC2)c(=O)c(Nc2c(Cl)cc(OC(F)F)cc2Cl)n1 | 71% |

Tested on: Liver microsomes
Test: Metabolic stability in rat liver microsome assessed as compound remaining
Type: ADME

| Structure (SMILES) | Stability |
| --- | --- |
| COc1ccc(Nc2nc(C)nn([C@H](C)C3CC3)c2=O)c(C(F)(F)F)n1 | 37% |
| Cc1cn([C@H](C)C2CC2)c(=O)c(Nc2c(Cl)cc(OC(F)F)cc2Cl)n1 | 12% |

Target: T2, Corticotropin-releasing factor receptor 1 (Rattus norvegicus) (UniProt P35353)
T2 sequence (whole entry): T1 sequence (P35353 whole entry)
Test: Displacement of [125]sauvagin from CRF1 receptor in rat parietal cortex

| Structure (SMILES) | Activity |
| --- | --- |
| CCOc1ccc(Nc2nc(C)nn(C(COC)C3CC3)c2=O)c(C(F)(F)F)n1 (configuration not stated) | 46% |
| CCC(C1CC1)n1nc(C)nc(Nc2cc(C)c(OC)cc2C)c1=O (configuration not stated) | 64% |
